Assay results taken from ChEMBL document CHEMBL1123317, “[pGlu6,Pro9]SP6-11, a selective agonist for the substance P P-receptor subtype” (J Med Chem, 1986).

Assays:
Cavia porcellus [1] = species on record: Cavia porcellus; test: Compound was evaluated for potency relative to neurokinin B against SP-N system (enteric nerves of Guinea pig ileum); assay type: functional
In short: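 Neuronal SP-N receptor of guinea pig ileum assayed after desensitizing the muscular receptor with substance P methyl ester 10⁻⁷ M (2-min preincubation). Tissue in Tyrode's solution, 95% O2-5% CO2, 34 °C; isotonic contractions; peptides at 2-3-min intervals, under 30 s contact.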

Cricetinae gen. sp. [2] = test: Compound was evaluated for potency in SP-E system and relative potency was determined against Hamster urinary bladder; assay type: functional, Cricetulus griseus
In short: (§1)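 Isolated tissue (hamster urinary bladder or rat duodenum) in 10-mL bath of Tyrode's solution gassed with 95% O2-5% CO2 at 34 °C; isotonic contraction recorded. Duodenum: peptides applied at 2-3-min intervals, contact under 30 s. Bladder: 15-30-min intervals, contact 1-3 min.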

Rattus norvegicus [3] = species on record: Rattus norvegicus; test: Compound was evaluated for potency in SP-E system and relative potency was determined against rat duodenum; assay type: functional; in short: as §1
Cavia porcellus [4] = species on record: Cavia porcellus; test: Compound was evaluated for effective dose against guinea pig ileum; assay type: functional
In short: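 Guinea pig ileum in 10-mL bath of Tyrode's solution, 95% O2-5% CO2, 34 °C, with atropine 10⁻⁶ M present (muscular SP-P receptor); isotonic contractions; peptides applied at 2-3-min intervals, contact under 30 s.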

Cricetinae gen. sp. [5] = test: Compound was evaluated for effective dose against hamster bladder; assay type: functional, Cricetulus griseus; in short: as §1
Rattus norvegicus [6] = species on record: Rattus norvegicus; test: Compound was evaluated for effective dose against rat duodenum; assay type: functional; in short: as §1

| EC50 (Cavia porcellus [4]) [nM] | EC50 (Cricetinae gen. sp. [5]) [nM] | EC50 (Rattus norvegicus [6]) [nM] | SMILES | Relative potency (Cavia porcellus [1]) | Relative potency (Cricetinae gen. sp. [2]) | Relative potency (Rattus norvegicus [3]) |
| --- | --- | --- | --- | --- | --- | --- |
| – | – | – | CSCC[C@H](NC(=O)[C@H](CC(C)C)NC(=O)CNC(=O)[C@@H](NC(=O)[C@H](Cc1ccccc1)NC(=O)[C@H](CO)NC(=O)[C@H](CC(=O)O)NC(=O)[C@@H](NC(=O)[C@H](CCCCN)NC(=O)[C@@H](N)Cc1c[nH]cn1)[C@@H](C)O)C(C)C)C(N)=O [NEUROKININ A] | 0.04 | 1 | 0.3 |
| 1.5 | 50 | 6.5 | CSCC[C@H](NC(=O)[C@H](CC(C)C)NC(=O)CNC(=O)[C@@H](NC(=O)[C@H](Cc1ccccc1)NC(=O)[C@H](Cc1ccccc1)NC(=O)[C@H](CC(=O)O)NC(=O)[C@H](Cc1c[nH]cn1)NC(=O)[C@H](CCSC)NC(=O)[C@@H](N)CC(=O)O)C(C)C)C(N)=O [NEUROKININ B] | 1 | 1 | 1 |
